Results from paper PMC3751212 (Clinical Drug Investigation, 2013).
Read-outs that look alike come from different tables or passages of the source.

How the values were obtained:
[1] = type: in vivo, human; conditions: for CL renal / AUC(0-inf) / Cmax / Tmax / AUC(0-t) / CL/F / Vd/F / half-life / k el: human, 20 mg; for CL renal: plasma and urine, CLR; for AUC(0-inf) / Cmax / Tmax / AUC(0-t) / CL/F / Vd/F / half-life / k el: plasma; for AUC(0-t): AUClast, fasted, n = 6; for CL/F: CLP/F; for Vd/F: Vz/F; for half-life: t½β; for k el: λz
Summary of the method: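 Single oral 20 mg tablet given fasted (8–10 h) to groups of six subjects stratified by iothalamate GFR (>80, 50–80, 30–50, ≤30 mL/min/1.73 m2). Heparinised blood was drawn pre-dose and 0.25–72 h post-dose; plasma was spun at 1,500×g, 4–8 °C, then frozen. AUClast used the trapezoidal rule, AUC∞ = AUClast + Clast/ke, and CLP/F = dose/AUC∞. Ratios to the healthy group came from ln-transformed ANOVA least-squares means with 90 % CI.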

[2] = Urine concentrations / urinary excretion of bilastine after a single oral dose; type: in vivo, human; conditions: for Urine concentrations of bilastine: mean ± SD
Summary of the method: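 Subjects were grouped by iothalamate GFR (n = 6 each) and received one fasted oral 20 mg tablet. Urine was pooled over 0–12, 12–24, 24–48 and 48–72 h post-dose and kept refrigerated during each interval. Total volume was measured per interval, and aliquots were stored at −20 °C. Ae is the total unchanged drug over the whole collection, and CLR = Ae/AUC over a defined period.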

Safety evaluations = type: in vivo, human
Summary of the method: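 Four groups (n = 6) were assigned by iothalamate GFR: >80, 50–80, 30–50 and ≤30 mL/min/1.73 m2. Each subject took one oral 20 mg tablet with 200 mL water after an 8–10 h fast. ECG (12-lead) was recorded pre-dose, 1 and 24 h, with QTcF and QTcB. Vital signs were taken daily. Hematology, biochemistry and urinalysis were done at screening, pre-dose and 72 h. AEs were coded by MedDRA 11.0, and results summarised descriptively.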

histamine H1 receptor = conditions: animal tissues with a high density of H1 receptors; cited from earlier work
[3] = system: 30 other receptors (including muscarinic receptors); conditions: at a high concentration; cited from earlier work
[4] = system: histamine receptor subtypes H2, H3, and H4; conditions: at a high concentration; cited from earlier work
[5] = system: human breast cancer resistance protein (BCRP); conditions: cited from earlier work
[6] = system: organic anion transporter 1 (OAT1); conditions: cited from earlier work
[7] = system: organic anion transporter 3 (OAT3); conditions: cited from earlier work
[8] = system: organic cation transporter 2 (OCT2); conditions: cited from earlier work
[9] = single 80 mg oral dose; 95 % CI 3,174.7–6278.4; cited from earlier work
[10] = compared among the renal impairment groups; cited from earlier work
[11] = doses up to 40 mg; cited from earlier work
[12] = cited from earlier work
[13] = group 2: mild vs group 1: healthy
[14] = group 3: moderate vs group 1: healthy
[15] = group 4: severe vs group 1: healthy
[16] = po, Group 1: healthy, single oral 20 mg, mean ± SD
[17] = po, Group 2: mild, single oral 20 mg, mean ± SD
[18] = po, Group 3: moderate, single oral 20 mg, mean ± SD
[19] = po, Group 4: severe, single oral 20 mg, mean ± SD
[20] = oral, geometric LS mean, Test group 2: mild, ANOVA
[21] = oral, geometric LS mean, Test group 4: severe, ANOVA

CCOCCn1c(C2CCN(CCc3ccc(C(C)(C)C(=O)O)cc3)CC2)nc2ccccc21 [bilastine, 2-[4-(2-(4-(1-(2-ethoxyethyl)-1H-benzimidazol-2-yl)piperidin-1-yl)ethyl)phenyl]-2-methylpropionic acid]
Clast ([1]; Group 1: healthy, single oral 20 mg, mean ± SD): 0.3 ± 0.1 ng/mL
Clast ([1]; Group 2: mild, single oral 20 mg, mean ± SD): 0.8 ± 0.3 ng/mL
Clast ([1]; Group 3: moderate, single oral 20 mg, mean ± SD): 0.4 ± 0.1 ng/mL
Clast ([1]; Group 4: severe, single oral 20 mg, mean ± SD): 1.5 ± 1.1 ng/mL
amount in the plasma after 24 h relative to Cmax ([1]; all the groups, single oral 20 mg): less than 5 % of the Cmax
AUClast, geometric mean ratio [1, 13]: 1.34
AUC∞, geometric mean ratio [1, 13]: 1.36
Cmax, geometric mean ratio [1, 13]: 1.24
tmax, difference of median values [1, 13]: 0.00
AUClast, geometric mean ratio [1, 14]: 1.94
AUC∞, geometric mean ratio [1, 14]: 1.94
Cmax, geometric mean ratio [1, 14]: 2.00
tmax, difference of median values [1, 14]: 0.75
AUClast, geometric mean ratio [1, 15]: 2.11
AUC∞, geometric mean ratio [1, 15]: 2.15
Cmax, geometric mean ratio [1, 15]: 1.59
tmax, difference of median values [1, 15]: 0.00
CL renal [1, 16]: 145 mL/min
CL renal [1, 17]: 116 mL/min
CL renal [1, 18]: 91.5 mL/min
CL renal [1, 19]: 67.2 mL/min
AUC(0-inf) [1, 20]: 959 ng·h/mL
AUC(0-inf) [1, 21]: 1510 ng·h/mL
Cmax [1, 20]: 167 ng/mL
Cmax [1, 21]: 214 ng/mL
Tmax ([1]; oral, median, Reference (group 1: healthy)): 1.5 h
Tmax ([1]; oral, median, Test group 2: mild): 1.5 h
Tmax ([1]; oral, median, Test group 3: moderate): 2.25 h
Tmax ([1]; oral, median, Test group 4: severe): 1.5 h
AUC(0-t) ([1]; po, Group 1: healthy (GFR >80), single oral 20 mg, mean ± SD): 733 ± 260 ng·h/mL
AUC(0-t) ([1]; po, Group 2: mild renal insufficiency (GFR 50–80), single oral 20 mg, mean ± SD): 947 ± 148 ng·h/mL
AUC(0-t) ([1]; po, Group 3: moderate renal insufficiency (GFR 30–50), single oral 20 mg, mean ± SD): 1380 ng·h/mL
AUC(0-t) ([1]; po, Group 4: severe renal insufficiency (GFR ≤30), single oral 20 mg, mean ± SD): 1650 ng·h/mL
AUC(0-inf) [1, 16]: 737 ± 261 ng·h/mL
AUC(0-inf) [1, 17]: 967 ± 140 ng·h/mL
AUC(0-inf) [1, 18]: 1380 ng·h/mL
AUC(0-inf) [1, 19]: 1710 ng·h/mL
CL/F [1, 16]: 495 mL/min
CL/F [1, 17]: 351 mL/min
CL/F [1, 18]: 248 mL/min
CL/F [1, 19]: 271 mL/min
Cmax [1, 16]: 144 ± 57.8 ng/mL
Cmax [1, 17]: 172 ± 45 ng/mL
Cmax [1, 18]: 271 ± 30.4 ng/mL
Cmax [1, 19]: 229 ± 81.8 ng/mL
Vd/F [1, 16]: 383 ± 122 L
Vd/F [1, 17]: 462 ± 244 L
Vd/F [1, 18]: 223 ± 55.7 L
Vd/F [1, 19]: 351 ± 193 L
Tmax ([1]; po, Group 1: healthy, single oral 20 mg, median (range)): 1.5 h
Tmax ([1]; po, Group 2: mild, single oral 20 mg, median (range)): 1.5 h
Tmax ([1]; po, Group 3: moderate, single oral 20 mg, median (range)): 2.25 h
Tmax ([1]; po, Group 4: severe, single oral 20 mg, median (range)): 1.5 h
half-life [1, 16]: 9.26 ± 2.79 h
half-life [1, 17]: 15.1 ± 7.66 h
half-life [1, 18]: 10.5 ± 2.34 h
half-life [1, 19]: 18.4 ± 11.4 h
k el [1, 16]: 2.21e-05 s⁻¹
k el [1, 17]: 1.65e-05 s⁻¹
k el [1, 18]: 1.92e-05 s⁻¹
k el [1, 19]: 1.39e-05 s⁻¹
Urine concentrations of bilastine ([2]; 0–12 h, Group 1: healthy, single oral 20 mg): 4,387.5 ± 3,358.4 ng/mL
Urine concentrations of bilastine ([2]; 0–12 h, Group 2: mild): 4,824.1 ± 2,073.0 ng/mL
Urine concentrations of bilastine ([2]; 0–12 h, Group 3: moderate): 7,184.3 ± 3,843.4 ng/mL
Urine concentrations of bilastine ([2]; 0–12 h, Group 4: severe): 3,469.8 ± 2,066.2 ng/mL
Urine concentrations of bilastine ([2]; 12–24 h, Group 1: healthy): 531.7 ± 342.0 ng/mL
Urine concentrations of bilastine ([2]; 12–24 h, Group 2: mild): 597.7 ± 159.2 ng/mL
Urine concentrations of bilastine ([2]; 12–24 h, Group 3: moderate): 472.9 ± 221.9 ng/mL
Urine concentrations of bilastine ([2]; 12–24 h, Group 4: severe): 813.0 ± 567.5 ng/mL
Urine concentrations of bilastine ([2]; 24–48 h, Group 1: healthy): 103.4 ± 38.6 ng/mL
Urine concentrations of bilastine ([2]; 24–48 h, Group 2: mild): 159.3 ± 43.3 ng/mL
Urine concentrations of bilastine ([2]; 24–48 h, Group 3: moderate): 126.7 ± 81.1 ng/mL
Urine concentrations of bilastine ([2]; 24–48 h, Group 4: severe): 260.4 ± 212.1 ng/mL
Urine concentrations of bilastine ([2]; 48–72 h, Group 1: healthy): 20.9 ± 10.0 ng/mL
Urine concentrations of bilastine ([2]; 48–72 h, Group 2: mild): 49.3 ± 40.7 ng/mL
Urine concentrations of bilastine ([2]; 48–72 h, Group 3: moderate): 30.3 ± 7.4 ng/mL
Urine concentrations of bilastine ([2]; 48–72 h, Group 4: severe): 97.8 ± 69.3 ng/mL
time by which urinary excretion was essentially complete ([2]; single oral 20 mg, most excreted in the first 12 h): up to 72 h
tolerability (Safety evaluations; 20 mg oral dose, healthy and renally impaired subjects): well-tolerated
subjects with outlier ECG results (Safety evaluations; all 24 subjects, single oral 20 mg): 20.8%
subjects with outlier ECG results (Safety evaluations; each of the mild, moderate, and severe impairment groups): 16.7%
subjects with outlier ECG results (Safety evaluations; healthy group): 33.3%
mean blood glucose concentration (Safety evaluations; mildly impaired group, end of study, reference range 60–115 mg/dL): 120.8 mg/dL
affinity for H1 receptors relative to cetirizine (histamine H1 receptor): three times higher
affinity for H1 receptors relative to fexofenadine (histamine H1 receptor): five times higher
affinity for 30 other receptors [3]: does not show affinity
affinity for histamine receptor subtypes H2, H3, and H4 [4]: does not show affinity
substrate of BCRP [5]: not a substrate
substrate of OAT1 [6]: not a substrate
substrate of OAT3 [7]: not a substrate
substrate of OCT2 [8]: not a substrate
AUC∞, mean estimated exposure (safety margin) [9]: 4,225.6 ng·h/mL
plasma protein binding [10]: comparable values were found among the renal impairment groups
sedative or psychomotor effects [11]: No sedative or psychomotor effects were detected
metabolism [12]: not metabolized
